In PMC11807182 (Scientific Reports, 2025):
pEC50: −log10 of the molar value.

Legend:
S. mansoni adult worms = conditions: read-out: EC50 for S. mansoni adult worms; cited from earlier work
Caenorhabditis elegans = experiment: Lethal toxicity assay in C. elegans; format: in vivo; conditions: L4-stage larvae, Bristol N2 strain, 24 h, 21 °C
Procedure, shortened: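 C. elegans Bristol N2 was grown on NGM plates seeded with E. coli OP50. Synchronized L4 larvae, 60/well in M9 medium, were exposed to test compound starting at 1,000 µM, with ivermectin reference and 1% DMSO negative control. Viability was scored by movement after 24 h at 21 °C. Triplicate; LD50 from sigmoidal dose-response curves.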

[1] = system: Schistosoma mansoni adult worms; experiment: In vitro assay with adult S. mansoni; format: cell-based; conditions: concentrations starting from 50 µM, up to 72 h
Procedure, shortened: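 S. mansoni (Belo Horizonte strain) adults were perfused from the hepatic portal vein of Swiss mice 49 days post-infection. One worm pair/well in RPMI 1640 with 10% FBS, penicillin and streptomycin; test compound starting at 50 µM, with praziquantel, metal salts and 1% DMSO controls; 37 °C, 5% CO₂, up to 72 h. Viability by inverted microscope at 0, 24, 48 and 72 h; death meant no movement ≥1 min after gentle stimulation. Triplicate; EC50 by sigmoidal fit.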

[2] = system: Angiostrongylus cantonensis L1 larvae; experiment: In vitro assay with A. cantonensis L1 larvae; format: cell-based; conditions: for activity against A. cantonensis: L1 larvae, concentrations starting from 50 µM, 24 h
Procedure, shortened: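 A. cantonensis (NPDN-AC strain, cycled through B. glabrata and Wistar rats) L1 larvae were recovered from rat feces by the Rugai technique and washed in RPMI 1640 with antibiotics. About 100 larvae/well were exposed to test compound starting at 50 µM at 21 °C, with drug-free medium, metal salt and 1% DMSO controls. Viability was checked microscopically at 0 and 24 h; efficacy meant ≥60% larvae immobile.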

For 2-oxopopulifolic acid methyl ester, the pEC50 (S. mansoni adult worms) is given as 4.30.
For `CC1=CC(=O)CC2[C@]1(C)CC[C@@H](C)[C@]2(C)CCC(C)CC(=O)O` (some centres unmarked) [2-oxopopulifolic acid], the pEC50 (S. mansoni adult worms) is given as 4.30.
For `O=C1C(=O)c2cccnc2-c2ncccc21.O=C1C(=O)c2cccnc2-c2ncccc21.[Ag+].[O-][Cl+3]([O-])([O-])[O-]` [Ag-phendione, [Ag(phendione)2](ClO4)], the “C. elegans LD50” value (Caenorhabditis elegans) was 167 µM.
With `O=[N+]([O-])[O-].[Ag+]` [AgNO₃] the antischistosomal activity [1] was “no antischistosomal activity” and the “activity against A. cantonensis” value [2] was “no activity”.
With `O.O.O.O.O.O.O.O.O=C1C(=O)c2cccnc2-c2ncccc21.O=C1C(=O)c2cccnc2-c2ncccc21.O=C1C(=O)c2cccnc2-c2ncccc21.[Cu+2].[O-][Cl+3]([O-])([O-])[O-].[O-][Cl+3]([O-])([O-])[O-]` [Cu-phendione, [Cu(phendione)3](ClO4)2·8H2O] the “C. elegans LD50” value (Caenorhabditis elegans) was 280 µM.
With `O.O.O.O.O.O=S(=O)([O-])[O-].[Cu+2]` [CuSO₄·5 H₂O] the antischistosomal activity [1] was “no antischistosomal activity” and the “activity against A. cantonensis” value [2] was “no activity”.
With `O=C1C(=O)c2cccnc2-c2ncccc21` [Phendione, 1,10-phenanthroline-5,6-dione] the “C. elegans LD50” value (Caenorhabditis elegans) was 719 µM and the “larval motility compared to the control group” value ([2]; A. cantonensis L1 larvae) was “significantly reduced”.
In the case of `Cc1ccc(C(C)C)cc1O` [carvacrol], the pEC50 (S. mansoni adult worms) is listed as 4.25.
For `CC(=O)Oc1cc(C(C)C)ccc1C` [carvacryl acetate], the pEC50 (S. mansoni adult worms) is given as 4.38.
For `C=C1C(=O)O[C@@H]2/C=C(\CO)CC/C=C(\C)C[C@H](OC(=O)C(=C)[C@@H](O)CO)[C@@H]12` [cnicin], the pEC50 (S. mansoni adult worms) is listed as 4.30.
For `O=c1c(O)c(-c2ccc(O)cc2)oc2cc(O)cc(O)c12` [kaempferol], the pEC50 (S. mansoni adult worms) is listed as 4.09.
In the case of `C/C=C/c1cc(OC)c2c(c1)[C@H](C)[C@@H](c1ccc(O)c(OC)c1)O2` [licarin A], the pEC50 (S. mansoni adult worms) is given as 4.52.
In the case of `C=CC(C)(C)c1cc(/C=C/C(=O)c2ccc(O)cc2)c(OC)cc1O` [licochalcone A], the pEC50 (S. mansoni adult worms) is listed as 4.30.
For Ivermectin, the “C. elegans LD50” value (Caenorhabditis elegans) was 4.1 µM.
